Laboratory results from ChEMBL document CHEMBL4052795, “Synthesis and evaluation of modified chalcone based p53 stabilizing agents” (2017).
Active and inactive are the calls of the source. The calls are words filed in the database; no cut-off is given here.

How the values were obtained:
[1] = system: HCT-116; assay: Antiproliferative activity against human HCT116 cells at 25 uM after 3 days by SRB assay relative to control; type: functional; settings: HCT-116, 72 h
[2] = system: HCT-116; assay: Antiproliferative activity against human HCT116 cells at 50 uM after 3 days by SRB assay relative to control; type: functional; settings: HCT-116, 72 h
[3] = system: HCT-116; assay: Antiproliferative activity against human HCT116 cells assessed as growth inhibition after 3 days by SRB assay; type: functional; settings: HCT-116, 72 h
In short: (§1)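 Cells treated in duplicate in 96-well format with three-fold serial dilutions from 50 µM; DMSO solvent control, Nutlin-3 positive control. Sulforhodamine B staining after 3 days; GI50 derived from dilution series.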

[4] = system: CAL-51; assay: Antiproliferative activity against human CAL51 cells assessed as growth inhibition after 3 days by SRB assay; type: functional; settings: CAL-51, 72 h; in short: as §1
[5] = biological target: Cellular tumor antigen p53 (Homo sapiens) (UniProt P04637); assay: Induction of p53 stabilization in human HCT116 cells assessed as ratio of p53 expression levels to GAPDH expression levels at 6.25 uM after 4 hrs by immunoblot analysis; type: cell-based
Cellular tumor antigen p53 (Homo sapiens), sequence (P04637 whole entry, looked up): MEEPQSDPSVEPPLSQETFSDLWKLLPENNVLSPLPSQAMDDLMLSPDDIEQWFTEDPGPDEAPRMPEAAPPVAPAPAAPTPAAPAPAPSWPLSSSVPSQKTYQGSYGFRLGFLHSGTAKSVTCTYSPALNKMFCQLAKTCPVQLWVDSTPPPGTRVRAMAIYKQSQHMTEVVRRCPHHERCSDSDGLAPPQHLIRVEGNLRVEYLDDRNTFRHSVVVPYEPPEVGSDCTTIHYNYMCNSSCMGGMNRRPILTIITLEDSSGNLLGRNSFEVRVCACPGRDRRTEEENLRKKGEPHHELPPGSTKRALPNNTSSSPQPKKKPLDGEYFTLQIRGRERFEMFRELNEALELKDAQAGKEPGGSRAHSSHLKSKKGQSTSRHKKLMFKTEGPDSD
In short: (§2)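 HCT116 treated with 6.25, 12.5 or 25 µM for 4 or 8 h; 10 µM Nutlin-3 positive control, DMSO solvent control. Lysates immunoblotted for p53 and GAPDH; band densities quantified, p53 normalized to GAPDH and expressed as fold change versus DMSO.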

[6] = biological target: Cellular tumor antigen p53 (Homo sapiens) (UniProt P04637); assay: Induction of p53 stabilization in human HCT116 cells assessed as ratio of p53 expression levels to GAPDH expression levels at 12.5 uM after 4 hrs by immunoblot analysis; type: cell-based; in short: as §2
[7] = biological target: Cellular tumor antigen p53 (Homo sapiens) (UniProt P04637); assay: Induction of p53 stabilization in human HCT116 cells assessed as ratio of p53 expression levels to GAPDH expression levels at 25 uM after 4 hrs by immunoblot analysis; type: cell-based; in short: as §2
[8] = biological target: Cellular tumor antigen p53 (Homo sapiens) (UniProt P04637); assay: Induction of p53 stabilization in human HCT116 cells assessed as ratio of p53 expression levels to GAPDH expression levels at 6.25 uM after 8 hrs by immunoblot analysis; type: cell-based; in short: as §2
[9] = biological target: Cellular tumor antigen p53 (Homo sapiens) (UniProt P04637); assay: Induction of p53 stabilization in human HCT116 cells assessed as ratio of p53 expression levels to GAPDH expression levels at 12.5 uM after 8 hrs by immunoblot analysis; type: cell-based; in short: as §2
[10] = biological target: Cellular tumor antigen p53 (Homo sapiens) (UniProt P04637); assay: Induction of p53 stabilization in human HCT116 cells assessed as ratio of p53 expression levels to GAPDH expression levels at 25 uM after 8 hrs by immunoblot analysis; type: cell-based; in short: as §2
[11] = biological target: Cellular tumor antigen p53 (Homo sapiens) (UniProt P04637); assay: Induction of p53 stabilization in human HCT116 cells assessed as ratio of p53 expression levels to GAPDH expression levels after 8 hrs by immunoblot analysis; type: cell-based; in short: as §2
[12] = biological target: Cellular tumor antigen p53 (Homo sapiens) (UniProt P04637); assay: Induction of p53 stabilization in human HCT116 cells assessed as ratio of p53 expression levels to GAPDH expression levels after 4 hrs by immunoblot analysis; type: cell-based; in short: as §2
[13] = biological target: Cellular tumor antigen p53 (Homo sapiens) (UniProt P04637); assay: Induction of p53 stabilization in human HCT116 cells assessed as increase in p53 expression levels at 12.5 uM measured up to 90 mins in presence of varying concentrations of cycloheximide by immunoblot analysis; type: cell-based
In short: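 Cycloheximide chase in HCT116: cells given cycloheximide with or without 12.5 µM compound, samples collected at timed points; immunoblot for p53 and alpha-tubulin, p53 normalized to alpha-tubulin.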

[14] = biological target: Cellular tumor antigen p53 (Homo sapiens) (UniProt P04637); assay: Induction of p53 stabilization in human HCT116 cells assessed as increase in p53 expression levels at 6.25 to 25 uM after 4 hrs by immunoblot analysis; type: cell-based; in short: as §2
[15] = biological target: Cellular tumor antigen p53 (Homo sapiens) (UniProt P04637); assay: Induction of p53 stabilization in human HCT116 cells assessed as increase in p53 expression levels at 6.25 to 25 uM after 8 hrs by immunoblot analysis; type: cell-based; in short: as §2

SMILES | GI50 [3] [µM] | inhibition at 25 µM [1] [%] | inhibition at 50 µM [2] [%] | GI50 [4] [µM] | other results
COc1ccc(C2=N[C@H](c3ccc(Cl)cc3)[C@H](c3ccc(Cl)cc3)N2C(=O)N2CCNC(=O)C2)c(OC(C)C)c1 | 1.52 |  |  |  | 
Cc1ccc(COc2ccc(C(=O)/C=C/c3ccc(F)cc3)cc2)cc1 | > 50 |  | 15.4 | > 50 | 
O=C(/C=C/c1ccc(F)cc1)c1ccc(OCc2ccccc2)cc1 | > 50 |  |  | > 50 | 
O=C(/C=C/c1ccccc1[N+](=O)[O-])c1ccccc1 | 7.69 | 100 | 100 | 2.59 | 
O=C(/C=C/c1ccccc1Cl)c1ccc(OCc2ccccc2)cc1 | 14.9 | 54.5 | 99.7 | 7.1 | 
COc1ccc(/C=C/C(=O)c2ccccc2)cc1 [4-METHOXY CHALCONE] | 3.86 | 100 | 99.7 | 2.69 | Ratio [5]: 1.11; Ratio [6]: 1.41; Ratio [7]: 1.53; Ratio [8]: 1.34; Ratio [9]: 1.2; Ratio [10]: 1.7; Activity [11]: Dose-dependent effect; Activity [12]: Dose-dependent effect; Activity [13]: Active
Cc1ccc(COc2ccc(C(=O)/C=C/c3ccc(Cl)cc3)cc2)cc1 | > 50 | 12.3 | 16.9 | > 50 | 
O=C(/C=C/c1ccc(Cl)cc1)c1ccc(OCc2ccccc2)cc1 | > 50 | 0.3 |  | > 50 | 
COc1cccc(/C=C/C(=O)c2ccc(OCc3ccccc3)cc2)c1 | 35.4 | 35.4 | 76 | 13.7 | 

Further lines, with some results ahead:

GI50 [3] [µM] | SMILES | inhibition at 25 µM [1] [%] | inhibition at 50 µM [2] [%] | GI50 [4] [µM] | other results
3.57 | COc1ccc(C(=O)/C=C/c2ccccc2)cc1 [4'-METHOXYCHALCONE] | 99.7 | 98.2 | 3.33 | 
> 50 | O=C(/C=C/c1ccc(OCc2ccccc2)cc1)c1ccccc1 | 52.3 | 49.5 | 24.7 | 
4.47 | O=C(/C=C/c1cccc([N+](=O)[O-])c1)c1ccccc1 | 100 | 99.7 | 1.08 | 
16.5 | O=C(/C=C/c1ccc(Cl)cc1)c1ccccc1 [4-CHLORO CHALCONE] | 97.5 | 100 | 5.85 | Ratio [5]: 1.24; Ratio [6]: 3.1; Ratio [7]: 3.62; Ratio [8]: 1.38; Ratio [9]: 1.15; Ratio [10]: 1.76; Activity [11]: Dose-dependent effect; Activity [12]: Dose-dependent effect
3.13 | O=C(/C=C/c1ccc([N+](=O)[O-])cc1)c1ccccc1 | 99.7 | 100 | 1.21 | 
> 100 | COc1ccc(CCC(=O)c2ccccc2)cc1 |  |  |  | Activity [14]: inactive; Activity [15]: inactive
> 50 | O=C(/C=C/c1ccccc1)c1ccc(OCc2ccccc2)cc1 | 24.3 | 33.8 | 28.9 | 
0.473 | COc1cc(/C=C/C(=O)c2ccccc2)cc(OC)c1OC | 99.4 | 99.7 | 0.78 | 
36.9 | COc1ccc(/C=C/C(=O)c2ccc(OCc3ccccc3)cc2)cc1 | 9.5 | 13.2 | > 50 | 
3.96 | O=C(/C=C/c1ccccc1)c1ccccc1 [CHALCONE] | 100 | 97.5 | 1.85 | 
> 50 | Cc1ccc(COc2ccc(C(=O)/C=C/c3ccccc3)cc2)cc1 | 4 |  | 43.2 | 
